Assay: Toxicity liver stage against HepG2, at 10uM
Assay type: cell-based
Design: test concentration 10 uM, cell line HepG2-A16-CD81EGFP
Conditions: human, HepG2-A16-CD81EGFP cells; read-out: INHIBITION
How it was run: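 Uninfected HepG2-A16-CD81EGFP cells, 3 × 10^3 per well, 1536-well, plated on prespotted compound at 10 μM final, parasite-free screening media added to match infected plates; puromycin 10 μM positive, DMSO 0.5% negative; run in parallel with 48 h PbLuc assay at 37 °C, 5% CO2; viability by CellTiter-Glo luminescence, normalized to controls.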

Going from `Cc1nnc(N(CCC#N)CCC#N)s1` to `Cc1nc(CNC(=O)N(CCCO)C2CCc3ccccc32)oc1C` (stereo unspecified), the cytotoxicity at 10 µM falls from -0.402% to -13.5%.

First: CCC(C)(C)n1nnnc1C(c1cccs1)N1CCCCC1 (stereo unspecified)
Second: CC(C)(C)c1nnc2n1C(C(=O)N1CCCC1)CC2 (stereo unspecified)
The cytotoxicity at 10 µM of the first is higher: 2.09% for the first, 1.61% for the second.

Compared with `COc1ccccc1CNc1c(O)c(=O)c1=O`, `O=C(c1cc(=O)c(OCc2ccccc2F)co1)N1CCSCC1` is lower in cytotoxicity at 10 µM: 4.65% for the first, -3.82% for the second.

First: COCC(O)CN1CCC(=O)N(CC2CC2)Cc2ccccc21 (stereo unspecified)
Second: Cc1ccccc1OCC1CCCN(C(=O)CNC(=O)N(C)C)C1 (stereo unspecified)
The cytotoxicity at 10 µM of the first is higher: 2.76% for the first, -4.46% for the second.

First: O=C(c1cc(=O)c(OCc2ccccc2)co1)N1CCSCC1
Second: CN(C)Cc1cnc2n1CCN(C(=O)NCc1ccccc1)CC2
The cytotoxicity at 10 µM of the first is higher: -0.295% for the first, -6.41% for the second.

Going from `CC(=O)Nc1cccc2c1ccn2CC(=O)Nc1nc[nH]n1` to `NC(=O)COc1ccc(CNC(=O)CN2CCc3ccccc32)cc1`, the cytotoxicity at 10 µM falls from -0.79% to -4.07%.

First: COc1cccc(NC(=O)Nc2ccc3c(c2)CC(=O)N3)c1
Second: O=C(NC1CC(=O)N(Cc2cccc(F)c2)C1)c1ccncc1 (stereo unspecified)
The cytotoxicity at 10 µM of the first is higher: -2.35% for the first, -7.41% for the second.

First: O=C(C1CCSCC1)N1CC[C@H]2OCC[C@@]2(COCC2CC2)C1
Second: O=C(NC1CC1)[C@H]1C[C@H]2OCC[C@H]2N(CC2CC2)C1
The cytotoxicity at 10 µM of the first is lower: -1.16% for the first, 2.76% for the second.

First: Cn1nc(C(=O)N2CCCC2)c2c1CN(CC1CCOCC1)C2
Second: CO[C@@H]1CC[C@H]2[C@H]1OCCN2CC1CCOCC1
The cytotoxicity at 10 µM of the first is higher: -2.51% for the first, -20.3% for the second.

Compared with `CNC(=O)[C@@H]1C[C@H]2CN(C(=O)c3ccccn3)C[C@H]2N1C(C)C`, `O=C(c1ccccn1)N1C[C@H]2CC[C@@H](C1)N(C(=O)CCc1cccs1)C2` is lower in cytotoxicity at 10 µM: 7.45% for the first, -9% for the second.

Going from `O=C(Cc1ccccn1)N1CCC2(CC1)CN(c1ccccn1)CCO2` to `Cc1nc(CC(=O)N2CCN(CCOc3ccccc3)CC2)cs1`, the cytotoxicity at 10 µM falls from 8.85% to -15.2%.

Going from `CN(C)C(=O)N1CCN(C(=O)c2ccc(Cl)cc2)CC2(CNC(=O)C2)C1` (stereo unspecified) to `CC(=O)N1CCCN(C(=O)NC(C)c2csc3ccccc23)CC1` (stereo unspecified), the cytotoxicity at 10 µM falls from 10.5% to -4.6%.

Compared with `O=C1CCSCC(C(=O)N2CCOCC2)N1` (stereo unspecified), `CC(=O)N1CCCC1c1ccc(C(=O)N2CCOCC2)s1` (stereo unspecified) is higher in cytotoxicity at 10 µM: -11.3% for the first, 6.92% for the second.

Going from `COC(=O)c1sccc1S(=O)(=O)N1CCC(Oc2cccnn2)CC1` to `CCC(NC(=O)C1CCN(S(=O)(=O)N(C)C)CC1)c1ccc(C)c(C)c1` (stereo unspecified), the cytotoxicity at 10 µM rises from -4.82% to -1.02%.

Compared with `COCCN1C(=O)CCC12CCN(C(=O)CC1CC1)CC2`, `CN1CC(=O)N(c2ccsc2)CC12CCN(C(=O)CC1CCCC1)C2` (stereo unspecified) is lower in cytotoxicity at 10 µM: 3.73% for the first, -77.3% for the second.

Going from `CC(C(=O)N1CCN(C)CC1)n1cc(Br)cn1` (stereo unspecified) to `Cc1nc(-c2cc(C(=O)N3CCCN(C)CC3)c3ccccn23)cn1C`, the cytotoxicity at 10 µM rises from 3.6% to 5.59%.

Compared with `c1cnc(-c2nn3c(CN4CCCCCC4)nnc3s2)cn1`, `CCc1nnc2n1CCN(Cc1nc(-c3ccoc3)no1)C2` is lower in cytotoxicity at 10 µM: 10.8% for the first, -4.1% for the second.

First: CNC(=O)[C@@H]1CN(C(=O)COC)C[C@H]1c1ccnc(N2CCCC2)n1
Second: CCC(=O)N1CCCC(c2cc(Nc3ncccn3)nc(C)n2)C1 (stereo unspecified)
The cytotoxicity at 10 µM of the first is higher: 2.75% for the first, -3.48% for the second.

Going from `Cc1cc(Nc2cnccn2)cc(C2CCCN2)n1` (stereo unspecified) to `CCc1nccn1C1CCCN(C(=O)c2cncnc2C)C1` (stereo unspecified), the cytotoxicity at 10 µM falls from 2.54% to -11.8%.

Compared with `Cc1ccc(C(=O)N2CCC3(CCCCC3)C2)c(=O)[nH]1`, `CN(C)CC(=O)N1CCCC2(CCC(=O)N(CCc3c[nH]cn3)C2)C1` (stereo unspecified) is lower in cytotoxicity at 10 µM: -2.47% for the first, -8.77% for the second.

First: CCOCC1CCCN(C(=O)NCc2cn3c(C)cccc3n2)C1 (stereo unspecified)
Second: CCN(CC)C(=O)CNC(=O)N1CCC(c2ccc(OC)cc2)C1 (stereo unspecified)
The cytotoxicity at 10 µM of the first is higher: 12.8% for the first, -5.51% for the second.

Compared with `CC(C)C(=O)N1CCCC1C(=O)Nc1ccc(F)c(F)c1` (stereo unspecified), `CCCNC(=O)CCC(=O)N1CCC(c2noc3cc(F)ccc23)CC1` is higher in cytotoxicity at 10 µM: -1.57% for the first, 2.45% for the second.

Going from `COc1c(CNC(C)C(=O)NC2CCCC2)c(C)nn1C` (stereo unspecified) to `CCc1nc(NC2CCN(CC(=O)NC3CC3)CC2)c2cnn(C)c2n1`, the cytotoxicity at 10 µM rises from -8.45% to 4.99%.

Compared with `CC(C)(C)n1nc(C(=O)NCC2(C(N)=O)CCOCC2)cc1C1CC1`, `CNC(=O)[C@@]12CCO[C@@H]1CCN(S(=O)(=O)c1ccc(C)cc1)C2` is lower in cytotoxicity at 10 µM: -15.9% for the first, -69.9% for the second.

Going from `N#CC(NC(=O)CC1CCSCC1)c1cnn(-c2ccccc2)c1` (stereo unspecified) to `O=C(CCCOCc1ccccc1)N1CCCC(n2cncn2)C1` (stereo unspecified), the cytotoxicity at 10 µM falls from 6.1% to -17.5%.

Compared with `Cc1cnn(C2CCCN(C(=O)Cn3ccc(=O)n(C)c3=O)C2)c1` (stereo unspecified), `Cc1cc(C)n(C2CCCN(C(=O)CCc3nccs3)C2)n1` (stereo unspecified) is lower in cytotoxicity at 10 µM: 1.99% for the first, -28.1% for the second.

First: Cc1cc(NC(=O)CN2CCCC2c2noc(C3CC3)n2)no1 (stereo unspecified)
Second: CSCCCN1CCCC1c1noc(C)n1 (stereo unspecified)
The cytotoxicity at 10 µM of the first is lower: -13% for the first, -7.59% for the second.

First: COCc1cncc2c1CCN(C(=O)c1ccoc1C)C2
Second: O=C(c1ccc[nH]1)N1CCc2onc(COc3cccnc3)c2C1
The cytotoxicity at 10 µM of the first is lower: -81.1% for the first, -62.6% for the second.

Going from `O=C(c1ccsc1)N1CCN2C[C@H](OCc3cccnc3)C[C@H]2C1` to `COCCC(=O)N(Cc1cccnc1)CC1CCN(C2CCCC2)CC1`, the cytotoxicity at 10 µM falls from 0.59% to -5%.

Going from `CN(Cc1cn[nH]c1-c1ccc(F)cc1)C(=O)CCC1CC1` to `COCC1c2c(cnn2C)CCN1Cc1ccc(F)cc1` (stereo unspecified), the cytotoxicity at 10 µM falls from 9.12% to -10.6%.

Compared with `O=C(CN1CCOc2ccccc2C1)NCc1cc2n(n1)CCNC2`, `CC(NC(=O)NCCCn1cncn1)c1ccc2c(c1)OCCO2` (stereo unspecified) is lower in cytotoxicity at 10 µM: 1.03% for the first, -6.85% for the second.

First: Cc1cnccc1CNCc1ccc(OC23CCCN(CC2)C3)cc1 (stereo unspecified)
Second: COc1cccc2cc(CNCc3ccc(N4CCCC4)nc3)oc12
The cytotoxicity at 10 µM of the first is lower: -12.3% for the first, -5.42% for the second.

Going from `Cc1ccnn1CC(=O)N(C)Cc1ccc(-n2cccn2)cc1` to `CN(C)CC(=O)N1CCC2(CCc3ccc(-c4ccncc4)cc32)CC1`, the cytotoxicity at 10 µM rises from 0.0616% to 6.34%.

First: CC(c1ccccn1)N(C)Cc1cc2cc3c(cc2[nH]c1=O)OCO3 (stereo unspecified)
Second: Fc1ccc2[nH]c(C3CCCN3CCc3ccccn3)nc2c1 (stereo unspecified)
The cytotoxicity at 10 µM of the first is higher: 11.7% for the first, -9.7% for the second.

First: CCOCc1nc2c(c(NCCNC(C)=O)n1)CCN(C(C)=O)CC2
Second: CCCC(=O)N1CCC(C(=O)NCCNc2ncccn2)CC1
The cytotoxicity at 10 µM of the first is higher: 9.93% for the first, -20% for the second.

Compared with `CC(=O)Nc1ncc(S(=O)(=O)N2CCOCC2)s1`, `Fc1cnc(N2CC[C@@H](N3CCOCC3)[C@@H]2Cc2ccncc2)nc1` is lower in cytotoxicity at 10 µM: 4.81% for the first, 0.81% for the second.

Going from `CN1CCC(Oc2ccc(NC(=O)c3ccccc3)cc2)CC1` to `Cc1ccc(CNC(=O)c2ccc(S(=O)(=O)N3C[C@H]4C[C@@H]3CN4)cc2)o1`, the cytotoxicity at 10 µM falls from -5.13% to -7.2%.

Going from `CC(C)Oc1cc(N2CCC(N3CCC(O)CC3)CC2)nc(N)n1` to `CCc1nc(C2CCCN(C(=O)c3cc(C(C)C)[nH]n3)C2)no1` (stereo unspecified), the cytotoxicity at 10 µM rises from -12.2% to -1.24%.

Going from `CCOCCn1nc(C)cc1C(=O)N1CCN(C(C)C)C(CC)C1` (stereo unspecified) to `CCN1C[C@@H]2[C@@H](OC)CCN(S(=O)(=O)c3ccccc3F)[C@@H]2C1`, the cytotoxicity at 10 µM rises from -14.2% to -0.902%.

Going from `NC(=O)c1cnn2c1NCC(CNCCc1cccs1)C2` (stereo unspecified) to `c1cnc(N2CCO[C@H]3[C@H](OCC4CC4)CC[C@@H]32)nc1`, the cytotoxicity at 10 µM rises from -9.63% to 5.88%.

For `Cc1nc(C2CCCN2Cc2nccn2CC(F)(F)F)no1` (stereo unspecified), the cytotoxicity at 10 µM was -16.5%.
